The values below come from ChEMBL document CHEMBL1764957, “Inhibitors and promoters of tubulin polymerization: synthesis and biological evaluation of chalcones and related dienones as potential anticancer agents” (Bioorg Med Chem, 2011).

Assay [1] has as its target T1, Tubulin (Sus scrofa) (UniProt P02554+P02550). As to the kind of experiment: Inhibition of pig tubulin polymerization at 3 uM. It is filed as protein assay. Put shortly: (§1)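 Kit assay with porcine tubulin, standard protocol, read by fluorescent reporter enhancement. Test substances were dissolved in DMSO and run at 5 and 25. Docetaxel (stabilizing control) and vincristine (destabilizing control) were diluted in PBS and used at 3. The experiment was run twice and mean values were reported.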

Another assay has as its system NCI-H69. The assay is described as follows: Cytotoxicity against human NCI-H69 cells after 72 hrs by fluorometric assay. Format: functional, cell-based. The conditions noted are these: NCI-H69, 72 h. Put shortly:
(§2)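 Fluorometric microculture cytotoxicity assay (FMCA). Cell suspensions (10,000–20,000 cells per mL) were exposed at 37 °C for 72 h to six concentrations from 0.016 to 50, added from DMSO stocks (at most 1% DMSO final). Cells were washed with PBS and given fluorescein diacetate (10 µg/mL). Fluorescence at 485/520 nm was read after 40 min. Survival index is relative to untreated wells. Duplicate wells, experiment repeated twice.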

Assay [2] concerns the target T1, Tubulin (Sus scrofa). The assay is described as follows: Inhibition of pig tubulin polymerization at 25 uM. It is filed as protein assay. Put shortly: as §1
A further assay has as its system CCRF-CEM. As to the kind of experiment: Cytotoxicity against human CCRF-CEM cells after 72 hrs by fluorometric assay. It is filed as functional, cell-based. Put shortly: as §2
Another assay has as its system H69AR. As to the kind of experiment: Cytotoxicity against human H69AR cells after 72 hrs by fluorometric assay. It is filed as functional, cell-based. Put shortly:
as §2

A short description of assay [3]: Cytotoxicity against human 8226/LR-5 cells after 72 hrs by fluorometric assay. Format: functional, cell-based. Put shortly: as §2
Assay [4] is described as follows: Cytotoxicity against human vincristine-resistant […] cells after 72 hrs by fluorometric assay. Format: functional, cell-based. Put shortly:
as §2

Assay [5] can be described thus: Cytotoxicity against human CEM/VM1 cells after 72 hrs by fluorometric assay. Format: functional, cell-based. The following applies: CEM-VM1, 72 h. Summed up: as §2
A short description of assay [6]: Cytotoxicity against human 8226/DOX40 cells after 72 hrs by fluorometric assay. Format: functional, cell-based. Summed up:
as §2

The subject of another assay is RPMI-8226. The assay is described as follows: Cytotoxicity against human RPMI8226 cells after 72 hrs by fluorometric assay. It is filed as functional, cell-based. The conditions noted are these: RPMI-8226, 72 h. Summed up: as §2
For another assay, the system named is ACHN. As to the kind of experiment: Cytotoxicity against human ACHN cells after 72 hrs by fluorometric assay. It is filed as functional, cell-based. Put shortly:
as §2

For a further assay, the system named is U-937/GTB. As to the kind of experiment: Cytotoxicity against human U937/GTB cells after 72 hrs by fluorometric assay. Format: functional, cell-based. Summed up:
as §2

Assay [7] addresses T1, Tubulin (Sus scrofa). The assay is described as follows: Effect on pig tubulin polymerization assessed as microtubule stabilization at 25 uM. Format: protein assay. Summed up:
as §1

Assay [8] concerns the target T1, Tubulin (Sus scrofa). As to the kind of experiment: Effect on pig tubulin polymerization assessed as microtubule stabilization at 3 uM. It is filed as protein assay. Put shortly:
as §1

The mark [9] stands for this setting: Homo sapiens, H69AR, 72 h, read-out: IC50.

Activity calls are given as the source filed them. The rule behind the calls is not given here.

T1 sequence (P02550 whole entry, looked up): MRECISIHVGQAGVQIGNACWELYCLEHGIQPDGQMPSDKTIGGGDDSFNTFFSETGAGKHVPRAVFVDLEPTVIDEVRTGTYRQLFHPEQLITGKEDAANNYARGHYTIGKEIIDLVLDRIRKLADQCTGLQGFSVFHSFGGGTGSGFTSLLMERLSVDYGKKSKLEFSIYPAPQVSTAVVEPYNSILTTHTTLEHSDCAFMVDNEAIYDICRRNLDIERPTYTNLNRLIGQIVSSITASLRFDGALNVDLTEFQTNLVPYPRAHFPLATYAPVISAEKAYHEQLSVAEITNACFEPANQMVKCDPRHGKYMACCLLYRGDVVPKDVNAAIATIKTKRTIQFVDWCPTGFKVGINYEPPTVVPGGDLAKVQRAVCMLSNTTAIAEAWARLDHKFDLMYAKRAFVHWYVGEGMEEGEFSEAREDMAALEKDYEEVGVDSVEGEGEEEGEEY
T1 sequence (P02554 whole entry, looked up): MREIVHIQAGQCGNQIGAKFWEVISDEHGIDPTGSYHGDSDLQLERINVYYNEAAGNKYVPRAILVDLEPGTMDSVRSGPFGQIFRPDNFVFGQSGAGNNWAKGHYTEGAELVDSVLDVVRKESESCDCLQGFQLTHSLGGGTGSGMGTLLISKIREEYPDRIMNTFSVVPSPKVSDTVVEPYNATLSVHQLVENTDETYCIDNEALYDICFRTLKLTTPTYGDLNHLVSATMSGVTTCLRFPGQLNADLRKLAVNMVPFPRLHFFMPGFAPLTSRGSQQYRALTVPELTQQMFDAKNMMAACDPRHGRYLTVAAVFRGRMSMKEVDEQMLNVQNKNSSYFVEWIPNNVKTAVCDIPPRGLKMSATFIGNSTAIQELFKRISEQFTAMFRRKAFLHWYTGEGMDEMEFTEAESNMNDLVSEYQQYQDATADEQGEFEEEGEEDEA

As to `CC[C@]1(O)C[C@H]2CN(CCc3c([nH]c4ccccc34)[C@@](C(=O)OC)(c3cc4c(cc3OC)N(C=O)[C@H]3[C@@](O)(C(=O)OC)[C@H](OC(C)=O)[C@]5(CC)C=CCN6CC[C@]43[C@@H]65)C2)C1`, the inhibition entry at Tubulin (Sus scrofa) [1] was “Active”.
With `O=C(/C=C/C=C/c1ccccc1)c1cc(Cl)cc(Br)c1O`, the IC50 is 19.9 µM with NCI-H69; 129 µM in the assay on CCRF-CEM; “Non-toxic” in the assay on H69AR (h69ar); 23.4 µM in [3]; 31.7 µM in assay [4]; 48.6 µM in [5]. Besides, the IC50 in assay [6] was determined as 14.2 µM; with RPMI-8226 it was 48.8 µM; in the assay on ACHN, 93 µM; in the assay with U-937/GTB, 36.6 µM. In addition, at Tubulin (Sus scrofa) [2], the inhibition result is “Active”.
As for `O=C(/C=C/c1cccs1)c1cc(Cl)cc(Br)c1O`, the IC50 in the assay with NCI-H69 came to 20 µM; with CCRF-CEM it was 152 µM; in the assay with H69AR (setting [9]), 56.1 µM; in assay [3], 23.3 µM; in [4], 32.6 µM; in assay [5], 48.9 µM. Besides, the IC50 in [6] amounted to 26.5 µM; in the assay with RPMI-8226, 79 µM; with ACHN it was 44.2 µM; in the assay on U-937/GTB, 42.5 µM. Further, on Tubulin (Sus scrofa) [2], the inhibition entry was “Active”.
For the compound `CCN(CC)c1ccc(/C=C/C(=O)c2cc(Cl)cc(Br)c2O)cc1`, the IC50 in the assay on NCI-H69 was 5.2 µM; with CCRF-CEM, 14.8 µM; in the assay with H69AR (setting [9]), 24.5 µM; in assay [3] it was 9.4 µM; in assay [4], 8.8 µM; in assay [5] it was 14.5 µM. The IC50 is 9.7 µM in [6], 29.4 µM with RPMI-8226, 164 µM in the assay with ACHN and 9.3 µM with U-937/GTB. Besides, on Tubulin (Sus scrofa) [2], the inhibition entry is “Active”.
On to `O=C(/C=C/c1ccc(C(F)(F)F)cc1)c1cc(Cl)cc(Br)c1O`, for which the IC50 in the assay on NCI-H69 was determined as 11.5 µM; with CCRF-CEM, 15.4 µM; with H69AR (setting [9]), 33.2 µM; in [3], 22.3 µM; in [4], 24.4 µM; in [5], 31.1 µM. Besides, the IC50 amounted to 22.5 µM in assay [6], 20.8 µM in the assay with RPMI-8226, 49.4 µM with ACHN and 14.9 µM with U-937/GTB. Further, the inhibition entry at Tubulin (Sus scrofa) [2] was “inactive”.
For the compound `O=C(/C=C/C=C/c1cn(Cc2ccccc2)c2ccccc12)c1cc(Cl)cc(Br)c1O`, the IC50 in the assay with NCI-H69 came to 11.1 µM; with CCRF-CEM it was 280 µM; in the assay with H69AR (setting [9]) it was 48.5 µM; in assay [3], 70 µM; in [4] it was 54 µM; in [5], 89 µM. In addition, the half-maximal inhibitory concentration (IC50) in [6] was determined as 42.3 µM; in the assay on RPMI-8226, 119 µM; with ACHN it was 17 µM; in the assay with U-937/GTB it was 49 µM. The result on Tubulin (Sus scrofa) [7] was Active.
Regarding `O=C(/C=C/c1ccccc1)c1cc(Cl)cc(Br)c1O`, the IC50 was 10.3 µM in the assay on NCI-H69; 37.6 µM with CCRF-CEM; 26.4 µM with H69AR (setting [9]); 13.2 µM in assay [3]; 24.2 µM in assay [4]; 22.3 µM in assay [5]. The IC50 in assay [6] was determined as 12.4 µM; in the assay on RPMI-8226 it was 18.7 µM; in the assay on ACHN, 48.9 µM; in the assay on U-937/GTB it was 20 µM. For the same compound, the inhibition entry on Tubulin (Sus scrofa) [2] was “Active”.
Take `CC(=O)O[C@@]12CO[C@@H]1C[C@H](O)[C@@]1(C)C(=O)[C@H](O)C3=C(C)[C@@H](OC(=O)[C@H](O)[C@@H](NC(=O)OC(C)(C)C)c4ccccc4)C[C@@](O)([C@@H](OC(=O)c4ccccc4)[C@H]21)C3(C)C`: on Tubulin (Sus scrofa) [8], the result was Active.
`O=C(/C=C(\O)c1cc(Cl)cc(Br)c1O)/C=C/c1ccccc1`: the IC50 in the assay on NCI-H69 was 9.4 µM; in the assay on CCRF-CEM, 34.1 µM; with H69AR (setting [9]) it was 25.5 µM; in assay [3], 33.5 µM; in assay [4], 23.9 µM; in [5], 24.1 µM. Further, the IC50 in assay [6] worked out at 19.1 µM; in the assay on RPMI-8226, 27.9 µM; in the assay on ACHN it was 37.8 µM; in the assay with U-937/GTB it was 18.1 µM. For the same compound, the inhibition entry on Tubulin (Sus scrofa) [2] was “inactive”.
On to `COc1ccc(/C=C/C(=O)c2cc(Cl)cc(Br)c2O)cc1`, for which the IC50 stood at 16.4 µM in the assay on NCI-H69; 111 µM with CCRF-CEM; 42.6 µM in the assay on H69AR (setting [9]); 46 µM in assay [3]; 77 µM in assay [4]; 45.8 µM in assay [5]. Further, the IC50 stood at 16.9 µM in assay [6], 80 µM in the assay on RPMI-8226, 49.4 µM in the assay with ACHN and 45 µM in the assay on U-937/GTB. Besides, the inhibition result on Tubulin (Sus scrofa) [2] is “inactive”.
On to `CCN(CC)c1ccc(/C=C/C(=O)c2cc(Br)cc(Br)c2O)cc1`, for which the IC50 with NCI-H69 is 7.1 µM; in the assay on CCRF-CEM it was 20.1 µM; in the assay on H69AR (setting [9]), 38.8 µM; in assay [3] it was 9.9 µM; in assay [4] it was 9.6 µM; in assay [5], 13.1 µM. The IC50 was 7.7 µM in assay [6], 26.1 µM in the assay on RPMI-8226, 69 µM in the assay on ACHN and 8.2 µM in the assay on U-937/GTB. Moreover, the inhibition result on Tubulin (Sus scrofa) [2] was “Active”.
